Test results published in ChEMBL document CHEMBL4020721 (Eur J Med Chem, 2017).

Experiments:
CYP2D6 = CYP2D6 (Homo sapiens, UniProt P10635); assay: Reversible inhibition of CYP2D6 in human liver microsomes at 10 uM after 20 mins in presence of NADPH by LC-MS/MS analysis; assay type: ADME; settings: liver microsomes
SNU-5 = assay: Growth inhibition of human SNU5 cells after 72 hrs by CCK-8 assay; assay type: functional, cell-based; settings: snu-5
[1] = molecular target: Mast/stem cell growth factor receptor Kit (Homo sapiens, UniProt P10721); assay: Inhibition of c-Kit (unknown origin) using FAM-labeled peptide as substrate preincubated for 5 to 10 mins followed by substrate/ATP addition measured after 30 to 60 mins by mobility shift assay
Summary of the method: (§1)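 Caliper mobility-shift assay with FAM-labeled peptide substrate. Buffer: 50 mM HEPES pH 7.5, 0.0015% Brij-35, 10 mM MgCl2, 2 mM DTT, with kinase-specific enzyme levels. […] Incubation was 30-60 min at 28°C, stopped with EDTA buffer. Read-out was % conversion.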

CYP1A2 = molecular target: T1, CYP1A2 (Homo sapiens, UniProt P05177); assay: Reversible inhibition of CYP1A2 in human liver microsomes at 10 uM after 20 mins in presence of NADPH by LC-MS/MS analysis; assay type: ADME
T1 sequence (P05177 whole entry): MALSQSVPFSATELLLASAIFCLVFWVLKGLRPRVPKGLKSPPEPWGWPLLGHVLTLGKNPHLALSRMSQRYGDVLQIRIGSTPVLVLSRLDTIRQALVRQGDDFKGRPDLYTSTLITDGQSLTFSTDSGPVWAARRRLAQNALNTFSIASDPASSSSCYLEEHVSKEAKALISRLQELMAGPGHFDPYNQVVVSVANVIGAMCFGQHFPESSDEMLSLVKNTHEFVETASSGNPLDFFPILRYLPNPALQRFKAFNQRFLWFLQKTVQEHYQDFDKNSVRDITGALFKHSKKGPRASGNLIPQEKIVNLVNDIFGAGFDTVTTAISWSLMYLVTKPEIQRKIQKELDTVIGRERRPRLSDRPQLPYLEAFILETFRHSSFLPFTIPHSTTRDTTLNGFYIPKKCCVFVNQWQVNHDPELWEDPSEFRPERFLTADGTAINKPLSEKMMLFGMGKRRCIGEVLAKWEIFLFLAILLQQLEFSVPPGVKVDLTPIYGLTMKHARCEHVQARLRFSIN

[2] = molecular target: Macrophage-stimulating protein receptor (Homo sapiens, UniProt Q04912); assay: Inhibition of RON (unknown origin) using FAM-labeled peptide as substrate preincubated for 5 to 10 mins followed by substrate/ATP addition measured after 30 to 60 mins by mobility shift assay; summary of the method: as §1
Rattus norvegicus = assay: Oral bioavailability in Sprague-Dawley rat plasma at 6 mg/kg by UPLC-MS/MS analysis; assay type: ADME, organism-based; settings: in vivo
Summary of the method: (§2)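 Male Sprague-Dawley rats (180-220 g) were fasted overnight with free access to water. Dosing was intravenous (n=2) or oral at 6 mg/kg (n=3). Heparinized blood was drawn from 0 to 1440 min. Plasma was frozen at -20°C, then precipitated with acetonitrile containing internal standard, centrifuged and analysed by UPLC-MS/MS.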

[3] = Intrinsic clearance in human liver microsomes assessed per mg protein at 1 uM preincubated for 5 mins followed by NADPH addition measured after 5 to 30 mins by LC-MS/MS analysis; assay type: ADME, microsome; settings: read-out: CLH
Summary of the method: (§3)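 Microsomes (0.5 mg/ml) with 1 µM compound were preincubated 5 min at 37°C in 100 mM phosphate buffer pH 7.4, then started with 1 mM NADPH. Samples were taken at 0, 5, 10 and 30 min, quenched with acetonitrile/tinidazole and run by LC-MS/MS. CLint = k / microsomal protein concentration. Midazolam was the positive control.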

[4] = Intrinsic clearance in rat liver microsomes assessed per mg protein at 1 uM preincubated for 5 mins followed by NADPH addition measured after 5 to 30 mins by LC-MS/MS analysis; assay type: ADME, microsome; settings: read-out: CLH; summary of the method: as §3
CYP2C9 = CYP2C9 (Homo sapiens, UniProt P11712); assay: Time dependent irreversible inhibition of CYP2C9 in human liver microsomes at 10 uM preincubated with compound followed by NADPH addition by LC-MS/MS analysis; assay type: ADME; settings: liver microsomes
Summary of the method: (§4)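 HLM (0.2 mg/ml) with 10 µM compound were preincubated 0, 5, 10 or 20 min at 37°C with 1 mM NADPH or PBS. Substrate cocktail (halved concentrations) plus NADPH was then added for 10 min. Metabolites were measured by LC-MS/MS. Kobs is the slope of relative activity versus preincubation time.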

[5] = molecular target: Receptor tyrosine-protein kinase erbB-4 (Homo sapiens, UniProt Q15303); assay: Inhibition of ERBB4 (unknown origin) using FAM-labeled peptide as substrate preincubated for 5 to 10 mins followed by substrate/ATP addition measured after 30 to 60 mins by mobility shift assay; summary of the method: as §1
Mus musculus [6] = assay: Toxicity in BALB/c athymic nude mouse xenografted with human SNU5 cells assessed as apparent toxicity parameters at 0.3 to 3 mg/kg, po administered once daily for 2 weeks; assay type: organism-based; settings: in vivo, 336 h
Summary of the method: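 Female/male BALB/c nude mice (5-6 weeks, SPF). NCI-H1993 cells (7×10^6 in 140 µL) or SNU-5 cells (6×10^6 in 200 µL) injected s.c. into the right flank. Dosing started at mean tumour volume 150-250 mm³ (NCI-H1993) or 100-200 mm³ (SNU-5). Randomized, n = 7 (NCI-H1993) or 6 (SNU-5) per group. Oral dosing once daily; vehicle controls. Body weight and signs of toxicity monitored during treatment.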

[7] = AUC (0 to 24 hrs) in Sprague-Dawley rat plasma at 6 mg/kg, po by UPLC-MS/MS analysis; assay type: ADME, organism-based; parameters: dose 6 mg/kg, time < 24 hr, route oral; summary of the method: as §2
CYP2C19 = CYP2C19 (Homo sapiens, UniProt P33261); assay: Time dependent irreversible inhibition of CYP2C19 in human liver microsomes at 10 uM preincubated with compound followed by NADPH addition by LC-MS/MS analysis; assay type: ADME; summary of the method: as §4
[8] = Cmax in Sprague-Dawley rat plasma at 6 mg/kg, po by UPLC-MS/MS analysis; assay type: ADME, organism-based; parameters: dose 6 mg/kg, route oral; summary of the method: as §2
[9] = Half life in Sprague-Dawley rat plasma at 1 mg/kg, iv by UPLC-MS/MS analysis; assay type: ADME, organism-based; summary of the method: as §2
[10] = molecular target: Epidermal growth factor receptor (Homo sapiens, UniProt P00533, T790M); assay: Inhibition of EGFR T790M mutant (unknown origin) using FAM-labeled peptide as substrate preincubated for 5 to 10 mins followed by substrate/ATP addition measured after 30 to 60 mins by mobility shift assay; summary of the method: as §1
[11] = molecular target: Platelet-derived growth factor receptor alpha (Homo sapiens, UniProt P16234); assay: Inhibition of PDGFRalpha (unknown origin) using FAM-labeled peptide as substrate preincubated for 5 to 10 mins followed by substrate/ATP addition measured after 30 to 60 mins by mobility shift assay; summary of the method: as §1
[12] = molecular target: Hepatocyte growth factor receptor (Homo sapiens, UniProt P08581); assay: Inhibition of c-MET (unknown origin) using TK substrate-biotin peptide as substrate preincubated for 5 to 10 mins followed by ATP addition measured after 30 mins by HTRF assay
[13] = Clearance in Sprague-Dawley rat plasma at 1 mg/kg, iv by UPLC-MS/MS analysis; assay type: ADME, organism-based; summary of the method: as §2
Mus musculus [14] = assay: Toxicity in BALB/c athymic nude mouse xenografted with human NCI-H1993 cells assessed as apparent toxicity parameters at 0.1 to 10 mg/kg, po administered once daily for 3 weeks; assay type: organism-based; settings: in vivo, 504 h

Sequence of Epidermal growth factor receptor (P00533 25-1210 T790M limits assumed): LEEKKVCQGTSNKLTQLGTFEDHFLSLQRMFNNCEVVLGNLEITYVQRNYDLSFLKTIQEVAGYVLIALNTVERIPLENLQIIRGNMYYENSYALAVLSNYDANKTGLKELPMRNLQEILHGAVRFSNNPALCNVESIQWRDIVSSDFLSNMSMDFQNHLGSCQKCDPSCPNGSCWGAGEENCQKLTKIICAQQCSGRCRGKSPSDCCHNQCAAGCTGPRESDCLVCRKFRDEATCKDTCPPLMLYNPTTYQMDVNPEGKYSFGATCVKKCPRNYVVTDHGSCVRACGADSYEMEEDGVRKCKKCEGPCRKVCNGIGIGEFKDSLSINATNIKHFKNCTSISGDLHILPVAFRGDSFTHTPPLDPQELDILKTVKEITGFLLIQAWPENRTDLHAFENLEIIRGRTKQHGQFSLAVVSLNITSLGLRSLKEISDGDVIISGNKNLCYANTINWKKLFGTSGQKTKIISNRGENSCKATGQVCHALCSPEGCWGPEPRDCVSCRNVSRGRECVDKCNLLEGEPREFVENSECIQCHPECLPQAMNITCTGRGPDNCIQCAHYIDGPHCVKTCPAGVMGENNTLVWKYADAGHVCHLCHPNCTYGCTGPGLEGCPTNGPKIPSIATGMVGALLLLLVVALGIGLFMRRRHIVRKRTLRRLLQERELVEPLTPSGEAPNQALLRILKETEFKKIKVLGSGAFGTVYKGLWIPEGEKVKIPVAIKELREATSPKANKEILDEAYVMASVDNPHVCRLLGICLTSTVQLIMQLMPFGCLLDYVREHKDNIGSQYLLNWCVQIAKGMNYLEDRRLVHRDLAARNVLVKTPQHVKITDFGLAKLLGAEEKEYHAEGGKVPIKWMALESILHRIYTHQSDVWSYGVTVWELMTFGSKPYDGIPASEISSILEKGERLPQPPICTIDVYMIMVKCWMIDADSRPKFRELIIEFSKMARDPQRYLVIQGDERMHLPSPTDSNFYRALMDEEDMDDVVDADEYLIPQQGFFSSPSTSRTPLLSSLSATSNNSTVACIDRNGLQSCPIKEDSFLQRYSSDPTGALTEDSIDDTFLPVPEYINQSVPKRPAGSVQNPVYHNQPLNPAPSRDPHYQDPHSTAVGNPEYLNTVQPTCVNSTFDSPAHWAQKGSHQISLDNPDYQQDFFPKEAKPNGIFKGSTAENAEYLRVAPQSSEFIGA
Sequence of CYP2C19 (P33261 whole entry): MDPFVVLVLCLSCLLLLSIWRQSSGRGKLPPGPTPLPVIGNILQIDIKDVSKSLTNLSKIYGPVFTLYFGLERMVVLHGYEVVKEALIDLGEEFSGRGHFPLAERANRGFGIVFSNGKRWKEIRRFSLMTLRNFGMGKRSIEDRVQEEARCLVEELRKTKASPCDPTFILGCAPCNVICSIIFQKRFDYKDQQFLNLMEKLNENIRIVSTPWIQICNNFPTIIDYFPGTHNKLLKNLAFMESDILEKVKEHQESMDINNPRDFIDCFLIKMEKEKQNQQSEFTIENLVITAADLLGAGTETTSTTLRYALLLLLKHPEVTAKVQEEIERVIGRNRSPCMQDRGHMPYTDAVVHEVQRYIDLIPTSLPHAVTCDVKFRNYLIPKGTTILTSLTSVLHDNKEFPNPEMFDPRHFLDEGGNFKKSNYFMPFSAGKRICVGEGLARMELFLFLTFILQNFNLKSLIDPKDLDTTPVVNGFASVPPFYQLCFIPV
Sequence of Platelet-derived growth factor receptor alpha (P16234 whole entry): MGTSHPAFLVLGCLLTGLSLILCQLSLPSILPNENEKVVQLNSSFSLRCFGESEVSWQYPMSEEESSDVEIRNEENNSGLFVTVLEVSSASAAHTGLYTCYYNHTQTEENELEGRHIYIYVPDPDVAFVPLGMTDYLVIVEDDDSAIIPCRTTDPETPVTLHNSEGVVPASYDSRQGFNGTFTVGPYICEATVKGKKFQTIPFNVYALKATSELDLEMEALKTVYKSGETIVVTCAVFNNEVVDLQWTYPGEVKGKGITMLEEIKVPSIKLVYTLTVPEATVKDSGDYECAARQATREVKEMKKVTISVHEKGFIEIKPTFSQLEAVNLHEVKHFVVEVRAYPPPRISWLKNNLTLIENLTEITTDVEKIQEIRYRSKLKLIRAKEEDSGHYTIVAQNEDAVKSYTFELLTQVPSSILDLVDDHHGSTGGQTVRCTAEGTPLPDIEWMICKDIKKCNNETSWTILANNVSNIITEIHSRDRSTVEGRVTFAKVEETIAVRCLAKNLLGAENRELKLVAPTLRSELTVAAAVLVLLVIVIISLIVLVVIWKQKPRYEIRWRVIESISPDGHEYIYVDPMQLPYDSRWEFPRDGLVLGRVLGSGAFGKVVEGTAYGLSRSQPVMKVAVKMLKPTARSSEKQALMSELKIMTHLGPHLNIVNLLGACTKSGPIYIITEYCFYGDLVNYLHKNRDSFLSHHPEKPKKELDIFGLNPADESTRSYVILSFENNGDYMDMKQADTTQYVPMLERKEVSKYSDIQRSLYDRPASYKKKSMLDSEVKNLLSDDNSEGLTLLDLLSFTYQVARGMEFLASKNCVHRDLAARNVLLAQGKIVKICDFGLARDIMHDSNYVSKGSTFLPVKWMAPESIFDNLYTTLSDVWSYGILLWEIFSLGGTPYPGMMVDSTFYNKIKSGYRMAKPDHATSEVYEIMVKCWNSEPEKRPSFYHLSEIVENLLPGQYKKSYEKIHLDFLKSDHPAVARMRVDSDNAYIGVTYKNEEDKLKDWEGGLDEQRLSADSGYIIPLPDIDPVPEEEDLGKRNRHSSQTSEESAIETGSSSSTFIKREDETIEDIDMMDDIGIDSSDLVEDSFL
Sequence of CYP2D6 (P10635 whole entry): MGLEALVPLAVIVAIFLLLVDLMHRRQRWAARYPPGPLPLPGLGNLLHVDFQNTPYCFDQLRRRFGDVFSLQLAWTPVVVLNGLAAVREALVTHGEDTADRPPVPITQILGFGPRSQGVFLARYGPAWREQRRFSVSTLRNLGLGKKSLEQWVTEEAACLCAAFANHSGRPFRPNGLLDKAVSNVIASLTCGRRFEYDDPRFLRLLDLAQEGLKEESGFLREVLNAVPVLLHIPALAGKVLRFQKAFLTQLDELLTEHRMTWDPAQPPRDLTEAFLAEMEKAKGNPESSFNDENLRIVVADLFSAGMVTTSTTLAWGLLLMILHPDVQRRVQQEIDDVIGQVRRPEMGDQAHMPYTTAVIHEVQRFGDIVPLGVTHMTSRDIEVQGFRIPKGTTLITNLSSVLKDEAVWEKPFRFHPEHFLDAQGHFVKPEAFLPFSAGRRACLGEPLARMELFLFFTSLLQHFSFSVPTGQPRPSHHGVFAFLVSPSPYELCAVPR
Sequence of Macrophage-stimulating protein receptor (Q04912 25-304 limits assumed): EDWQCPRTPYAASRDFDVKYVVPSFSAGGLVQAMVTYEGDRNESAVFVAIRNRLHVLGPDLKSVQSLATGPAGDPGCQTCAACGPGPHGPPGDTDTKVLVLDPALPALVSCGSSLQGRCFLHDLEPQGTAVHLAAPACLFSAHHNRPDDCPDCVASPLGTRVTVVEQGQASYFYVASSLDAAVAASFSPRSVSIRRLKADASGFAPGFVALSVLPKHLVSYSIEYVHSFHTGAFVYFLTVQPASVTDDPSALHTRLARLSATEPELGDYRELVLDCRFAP
Sequence of Macrophage-stimulating protein receptor (Q04912 310-1400 limits assumed): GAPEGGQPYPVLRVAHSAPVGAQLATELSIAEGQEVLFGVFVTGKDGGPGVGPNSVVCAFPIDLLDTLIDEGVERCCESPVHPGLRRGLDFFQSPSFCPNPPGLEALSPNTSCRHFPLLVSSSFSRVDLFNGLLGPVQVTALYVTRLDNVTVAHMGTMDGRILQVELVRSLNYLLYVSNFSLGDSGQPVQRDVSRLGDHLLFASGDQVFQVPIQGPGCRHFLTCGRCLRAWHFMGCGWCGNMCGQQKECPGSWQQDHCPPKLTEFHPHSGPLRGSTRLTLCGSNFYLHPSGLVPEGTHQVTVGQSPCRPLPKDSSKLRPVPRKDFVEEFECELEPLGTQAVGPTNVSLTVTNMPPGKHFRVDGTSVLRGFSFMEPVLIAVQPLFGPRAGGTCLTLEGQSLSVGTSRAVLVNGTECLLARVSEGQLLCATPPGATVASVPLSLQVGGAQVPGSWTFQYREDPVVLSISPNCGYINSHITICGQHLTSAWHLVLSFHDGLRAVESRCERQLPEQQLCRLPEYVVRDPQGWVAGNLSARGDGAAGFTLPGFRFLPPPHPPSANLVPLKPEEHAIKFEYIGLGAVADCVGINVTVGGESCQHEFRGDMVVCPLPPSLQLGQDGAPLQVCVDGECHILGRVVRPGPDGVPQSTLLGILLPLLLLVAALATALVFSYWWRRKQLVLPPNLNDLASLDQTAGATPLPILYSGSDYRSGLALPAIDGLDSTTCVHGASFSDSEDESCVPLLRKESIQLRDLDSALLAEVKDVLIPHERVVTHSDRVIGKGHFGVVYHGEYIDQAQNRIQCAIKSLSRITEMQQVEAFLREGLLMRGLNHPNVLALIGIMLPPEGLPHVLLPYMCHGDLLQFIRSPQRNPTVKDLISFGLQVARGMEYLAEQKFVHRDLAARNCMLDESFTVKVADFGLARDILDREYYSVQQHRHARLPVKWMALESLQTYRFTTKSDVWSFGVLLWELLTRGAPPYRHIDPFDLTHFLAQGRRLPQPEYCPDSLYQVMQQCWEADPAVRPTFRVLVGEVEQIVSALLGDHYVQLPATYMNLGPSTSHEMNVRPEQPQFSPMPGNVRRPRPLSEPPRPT

inhibition at 20 min, 10 µM (CYP2D6): < 50%
IC50 (SNU-5): 0.002 µM
IC50 [1]: 5.4 µM
inhibition at 20 min, 10 µM (CYP1A2): < 50%
IC50 [2]: 0.731 µM
F (Rattus norvegicus): 12.1%
microsomal CLint at 1 µM [3]: 5 µL/min/mg
microsomal CLint at 1 µM [4]: 5 µL/min/mg
inhibition at 10 µM (CYP2C9): < 50%
IC50 [5]: > 30 µM
AUC(0-t) at 24 h [7]: 1250 ng·h/mL
inhibition at 10 µM (CYP2C19): < 50%
Cmax [8]: 135 ng/mL
half-life [9]: 3.7 h
IC50 [10]: > 30 µM
IC50 [11]: 2.36 µM
IC50 [12]: 0.0006 µM
clearance [13]: 9.67 mL/min/kg
Compound: CC(c1cc2cc(-c3cnn(C)c3)cnc2cc1F)n1nnc2ncc(-c3cnn(CCO)c3)nc21 (stereo in doubt; 14)
Activity (Mus musculus [6]): Non-Toxic
Activity (Mus musculus [14]): Non-Toxic
